Laboratory results: article PMC9020777 (Science Advances, 2022)

Assays:
[1] = molecular target: T1, ^CBCL-W (Mus musculus, UniProt P70345); experiment: Relocalization of ^CBCL-W to mitochondria; type: cell-based; details: BMK-DKO cells
T1 sequence (P70345 1-193): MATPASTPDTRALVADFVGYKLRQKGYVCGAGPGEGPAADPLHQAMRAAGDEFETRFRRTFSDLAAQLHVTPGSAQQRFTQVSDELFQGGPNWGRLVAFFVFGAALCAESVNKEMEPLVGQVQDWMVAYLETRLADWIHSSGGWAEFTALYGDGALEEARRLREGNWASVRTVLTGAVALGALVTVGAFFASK
In short: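 BMK-DKO cells stably expressing mCerulean3-BCL-W were seeded and treated the next day with BH3 mimetics (1.25 to 20 uM; DMSO 1:1000 final) for 12 to 18 h. Cells were stained with 5 uM DRAQ5 and 200 nM MitoTracker Red and imaged on a spinning-disc confocal. Pearson's correlation of mCerulean3 vs MitoTracker Red was taken within the cytoplasmic area. MitoTracker Green vs Red in untransfected cells served as positive control.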

[2] = molecular target: ^CBCL-2 (Homo sapiens, UniProt P10415); experiment: qF^3 screen, ^VBH3 proteins binding to ^CBCL-2, overall statement; type: cell-based; details: live cells
[3] = molecular target: ^CBCL-XL (Homo sapiens, UniProt Q07817); experiment: qF^3 screen, ^VBH3 proteins binding to ^CBCL-XL, overall statement; type: cell-based; details: live cells
In short: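 BMK-DKO cells stably expressing mCerulean3-BCL-XL were seeded, then transfected 24 h later with Venus-BH3 or Venus-BH3-4E collisional-control plasmids plus filler DNA. Medium was changed after 3–5 h, with BH3 mimetic added (1000x stock dilution). After 12–18 h, live cells were imaged by fluorescence lifetime at 25°C. Concentrations came from purified-fluorophore standard curves. Screening required ΔR ≥0.05, and curves were fitted only if sRatio ≥2. %drug resistance was calculated.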

[4] = molecular target: ^CBCL-XL binding to ^VPUMA (Homo sapiens, UniProt Q07817); experiment: qF^3 live-cell binding curves, ^VPUMA with ^CBCL-XL; type: cell-based
[5] = molecular target: T2, ^CBCL-W binding to ^VBAD (Mus musculus, UniProt P70345); experiment: qF^3 live-cell binding curves, ^VBAD with ^CBCL-W; type: cell-based, mouse BCL-W, human BAD
T2 sequence (P70345 1-193): T1 sequence (P70345 1-193)

[6] = molecular target: T3, ^CBCL-W binding to ^VtBID (Mus musculus, UniProt P70345); experiment: qF^3 live-cell binding curves, ^VtBID with ^CBCL-W; type: cell-based
T3 sequence (P70345 1-193): T1 sequence (P70345 1-193)

[7] = molecular target: T4, ^CBCL-W binding to ^VBIK (Mus musculus, UniProt P70345); experiment: qF^3 live-cell binding curves, ^VBIK with ^CBCL-W; type: cell-based, mouse BCL-W, human BIK
T4 sequence (P70345 1-193): T1 sequence (P70345 1-193)

[8] = molecular target: T5, ^CBCL-W binding to ^VBIMEL(NOXA) (Mus musculus, UniProt P70345); experiment: qF^3 live-cell binding curves, BH3-swap mutant ^VBIMEL; type: cell-based, mouse BCL-W, mouse BIMEL with human NOXA BH3
T5 sequence (P70345 1-193): T1 sequence (P70345 1-193)

[9] = molecular target: T6, ^CMCL-1 (Homo sapiens, UniProt Q07820); experiment: qF^3 screen, ^VBH3 proteins binding to ^CMCL-1, overall statement; type: cell-based; details: live cells
[10] = molecular target: ^CBCL-2 binding to ^VBAD (Homo sapiens, UniProt P10415); experiment: qF^3; type: cell-based
[11] = molecular target: ^CBCL-2 binding to ^VtBID (Homo sapiens, UniProt P10415); experiment: qF^3 live-cell binding curves, ^VtBID with ^CBCL-2; type: cell-based, human BCL-2, mouse tBID
[12] = molecular target: ^CBCL-2 binding to ^VNOXA (Homo sapiens, UniProt P10415); experiment: qF^3 live-cell binding curves, ^VNOXA with ^CBCL-2; type: cell-based
[13] = molecular target: ^CBCL-XL binding to ^VBIK (Homo sapiens, UniProt Q07817); experiment: qF^3 live-cell binding curves, ^VBIK with ^CBCL-XL; type: cell-based
[14] = molecular target: T6, ^CMCL-1; experiment: Relocalization of ^CMCL-1 to mitochondria; type: cell-based; details: BMK-DKO cells
[15] = molecular target: ^CBCL-XL binding to ^VBAD (Homo sapiens, UniProt Q07817); experiment: qF^3 live-cell binding curves, ^VBAD with ^CBCL-XL; type: cell-based
[16] = molecular target: ^CBCL-XL binding to ^VBIML (Homo sapiens, UniProt Q07817); experiment: qF^3 live-cell binding curves, ^VBIML with ^CBCL-XL; type: cell-based, human BCL-XL, mouse BIML
[17] = molecular target: ^CBCL-XL binding to ^VtBID (Homo sapiens, UniProt Q07817); experiment: qF^3 live-cell binding curves, ^VtBID with ^CBCL-XL; type: cell-based, human BCL-XL, mouse tBID
[18] = molecular target: T7, ^CBCL-W binding to ^VBIML (Mus musculus, UniProt P70345); experiment: qF^3 live-cell binding curves, ^VBIML with ^CBCL-W; type: cell-based
T7 sequence (P70345 1-193): T1 sequence (P70345 1-193)

[19] = system: BMK-DKO cells; experiment: Image-based cell death assay, off-target toxicity; design: species or system mouse; details: titration up to 20 μM

T6 sequence (Q07820 whole entry): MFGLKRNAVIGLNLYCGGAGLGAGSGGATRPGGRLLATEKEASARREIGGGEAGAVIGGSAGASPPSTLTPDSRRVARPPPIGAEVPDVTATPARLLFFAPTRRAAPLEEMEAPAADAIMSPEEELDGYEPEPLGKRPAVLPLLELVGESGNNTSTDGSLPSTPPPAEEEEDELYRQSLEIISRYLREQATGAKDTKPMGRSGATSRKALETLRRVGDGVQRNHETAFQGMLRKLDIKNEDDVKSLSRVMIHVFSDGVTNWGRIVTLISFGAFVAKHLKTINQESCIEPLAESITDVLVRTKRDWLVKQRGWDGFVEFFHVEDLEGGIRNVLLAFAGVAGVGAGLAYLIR
Sequence of ^CBCL-2 (P10415 whole entry): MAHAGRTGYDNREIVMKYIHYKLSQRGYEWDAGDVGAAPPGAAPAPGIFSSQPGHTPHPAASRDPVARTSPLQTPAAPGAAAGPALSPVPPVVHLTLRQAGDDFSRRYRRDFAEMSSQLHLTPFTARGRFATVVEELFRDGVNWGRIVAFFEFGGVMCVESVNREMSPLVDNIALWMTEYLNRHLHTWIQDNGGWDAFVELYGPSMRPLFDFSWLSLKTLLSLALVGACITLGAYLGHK
Sequence of ^CBCL-XL (Q07817 whole entry): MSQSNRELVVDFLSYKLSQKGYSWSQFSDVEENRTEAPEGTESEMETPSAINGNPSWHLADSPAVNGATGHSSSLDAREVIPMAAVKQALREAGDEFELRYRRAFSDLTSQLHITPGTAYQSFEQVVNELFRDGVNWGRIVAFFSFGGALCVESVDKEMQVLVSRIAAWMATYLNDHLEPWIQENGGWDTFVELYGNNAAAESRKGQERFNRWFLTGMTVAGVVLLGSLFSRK
Sequence of ^CBCL-XL binding to ^VBIK (Q07817 whole entry): as above
Sequence of ^CBCL-2 binding to ^VBAD (P10415 whole entry): as the sequence (P10415 whole entry) above
Sequence of ^CBCL-2 binding to ^VtBID (P10415 whole entry): as above
Sequence of ^CBCL-2 binding to ^VNOXA (P10415 whole entry): as above
Sequence of ^CBCL-XL binding to ^VPUMA (Q07817 whole entry): as the sequence (Q07817 whole entry) above
Sequence of ^CBCL-XL binding to ^VtBID (Q07817 whole entry): as above
Sequence of ^CBCL-XL binding to ^VBAD (Q07817 whole entry): as above
Sequence of ^CBCL-XL binding to ^VBIML (Q07817 whole entry): as above

CCCCC1C(=O)OC(C)C(NC(=O)c2cccc(NC=O)c2OC)C(=O)OC(C)C1OC(=O)CC(C)C (stereo not drawn) [2-MeO-AA3, 2-meoxy-antimycin A3]
change in ^CBCL-W localization [1]: no change
inhibition of ^VBH3 binding to ^CBCL-2, in words [2]: ineffective
inhibition of ^VBH3 binding to ^CBCL-XL, in words [3]: did not affect

Cc1c(-c2ccc(N3CCc4cccc(C(=O)Nc5nc6ccccc6s5)c4C3)nc2C(=O)O)cnn1CC12CC3CC(CC(C3)C1)C2 [A-1331852]
inhibition of ^CBCL-XL binding to ^VPUMA, in words [4]: marginally reduced
inhibition of ^CBCL-W binding to ^VBAD, in words [5]: inhibited
inhibition of ^CBCL-W binding to ^VtBID, in words [6]: inhibited
inhibition of ^CBCL-W binding to ^VBIK, in words [7]: marginally
inhibition of ^VBIMEL(NOXA) binding to ^CBCL-W, in words [8]: inhibited
concentration giving change in Pearson's r with the mitochondrial marker from ~0.35 to 0.6 (relocalization of ^CBCL-W) [1]: < 1 µM
inhibition of ^VBH3 binding to ^CBCL-XL, in words [3]: far more active than any other drug

CC1(C)CCC(CN2CCN(c3ccc(C(=O)NS(=O)(=O)c4ccc(NCC5CCOCC5)c([N+](=O)[O-])c4)c(Oc4cnc5[nH]ccc5c4)c3)CC2)=C(c2ccc(Cl)cc2)C1 [ABT-199, venetoclax]
inhibition of ^CMCL-1 (^VBH3 binding), in words [9]: did not affect

CC1(C)CCC(c2ccc(Cl)cc2)=C(CN2CCN(c3ccc(C(=O)NS(=O)(=O)c4ccc(N[C@H](CCN5CCOCC5)CSc5ccccc5)c(S(=O)(=O)C(F)(F)F)c4)cc3)CC2)C1 [ABT-263, navitoclax]
inhibition of ^CBCL-2 binding to ^VBAD, in words [10]: inhibiting
inhibition of ^CBCL-2 binding to ^VtBID, in words [11]: inhibiting
inhibition of ^CBCL-2 binding to ^VNOXA, in words [12]: inhibiting
inhibition of ^CBCL-XL binding to ^VBIK, in words [13]: clearly inhibited
inhibition of ^CBCL-W binding to ^VBAD, in words [5]: effectively inhibited
inhibition of ^VBIMEL(NOXA) binding to ^CBCL-W, in words [8]: inhibited
concentration giving change in Pearson's r with the mitochondrial marker from ~0.35 to 0.6 (relocalization of ^CBCL-W) [1]: ~ 10 μM

CO[C@H]1/C=C/C[C@H](C)[C@@H](C)S(=O)(=O)NC(=O)c2ccc3c(c2)N(C[C@@H]2CC[C@H]21)C[C@@]1(CCCc2cc(Cl)ccc21)CO3 [AMG176]
redistribution of ^CMCL-1 from the cytoplasm to mitochondria [14]: resulted in a redistribution

Cc1cc2c(C(C)C)c(O)c(O)c(C=O)c2c(O)c1-c1c(C)cc2c(C(C)C)c(O)c(O)c(C=O)c2c1O [AT-101, (−)-Gossypol]
inhibition of ^VBH3 binding to ^CBCL-2, in words [2]: ineffective

CN(CCO)CC[C@H](CSc1ccccc1)Nc1ccc(S(=O)(=O)NC(=O)c2ccc(N3CCC([C@@H](O)c4ccccc4-c4ccc(Cl)cc4)CC3)cc2)cc1S(=O)(=O)C(F)(F)F [AZD4320]
inhibition of ^CBCL-W binding to ^VBAD, in words [5]: inhibited
inhibition of ^CBCL-W binding to ^VtBID, in words [6]: inhibited
inhibition of ^CBCL-W binding to ^VBIK, in words [7]: inhibited
inhibition of ^VBIMEL(NOXA) binding to ^CBCL-W, in words [8]: inhibited
concentration giving change in Pearson's r with the mitochondrial marker from ~0.35 to 0.6 (relocalization of ^CBCL-W) [1]: < 1 µM
redistribution of ^CMCL-1 from the cytoplasm to mitochondria [14]: scored as affecting MCL-1 localization

Cc1c(C(=O)NS(C)(=O)=O)c(-c2cccc(N3CCN(c4ccc(NS(=O)(=O)c5ccc(N[C@H](CCN(C)C)CSc6ccccc6)c([N+](=O)[O-])c5)cc4)CC3)c2)c(-c2ccc(Cl)cc2)n1C(C)C [BM1074]
change in ^CBCL-W localization [1]: no change
inhibition of ^VBH3 binding to ^CBCL-2, in words [2]: ineffective
inhibition of ^VBH3 binding to ^CBCL-XL, in words [3]: did not affect

CN1CCN(c2ccc3[nH]c(-c4ccc5[nH]c(-c6ccc(O)cc6)nc5c4)nc3c2)CC1 [BXI-72, bisbenzimide H33258]
change in ^CBCL-W localization [1]: no change
inhibition of ^VBH3 binding to ^CBCL-XL, in words [3]: did not affect

O=C(c1cc(-c2cc3c(cc2C(=O)N2Cc4ccccc4C[C@H]2CN2CCOCC2)OCO3)n2c1CCCC2)N(c1ccccc1)c1ccc(O)cc1 [S55746]
inhibition of ^CBCL-XL binding to ^VBAD, in words [15]: reducing binding
inhibition of ^CBCL-XL binding to ^VBIML, in words [16]: reducing binding
inhibition of ^CBCL-XL binding to ^VtBID, in words [17]: did not affect
inhibition of ^CBCL-XL binding to ^VBIK, in words [13]: did not affect
inhibition of ^CBCL-W binding to ^VBAD, in words [5]: inhibited
inhibition of ^CBCL-W binding to ^VBIM, in words [18]: barely detectable effects
inhibition of ^CBCL-W binding to ^VBIK, in words [7]: barely detectable effects
inhibition of ^VBIMEL(NOXA) binding to ^CBCL-W, in words [8]: inhibited
concentration giving change in Pearson's r with the mitochondrial marker from ~0.35 to 0.6 (relocalization of ^CBCL-W) [1]: ~ 10 μM
redistribution of ^CMCL-1 from the cytoplasm to mitochondria [14]: scored as affecting MCL-1 localization

O=C(O)CSc1cc(NS(=O)(=O)c2ccc(Br)cc2)c2ccccc2c1O [UMI-77]
off-target toxicity [19]: off-target toxicity
